The values that follow come from ChEMBL document CHEMBL4024801, “Synthesis and Structure-Activity Relationship (SAR) Studies of Novel Pyrazolopyridine Derivatives as Inhibitors of Enterovirus Replication” (J Med Chem, 2018).

As usually defined, the EC50 is the concentration at which the effect is half-maximal. The term CC50 denotes the concentration giving 50% cytotoxicity.

One series relates to Enterovirus A71. As to the kind of experiment: Antiviral activity against Enterovirus A71 infected in monkey LLC-MK2 cells assessed as protection against virus-induced cytopathic effect after 3 to 4 days by crystal violet staining-based spectrophotometric method. Particulars: Enterovirus A. It counts as functional, cell-based. In outline:
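EV-A71 was tested in LLC-MK2 cells grown in DMEM with 10% FBS, penicillin, streptomycin and glutamine, at a low MOI preset to give full CPE in 3–4 days. Compound was dissolved in DMSO and diluted 2-fold, in triplicate. Cells were fixed with formaldehyde when control CPE was maximal, then stained with crystal violet and read at OD590. EC50 came from a 7-point four-parameter or sigmoidal fit.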
(Protection from cytopathic effect is a common read-out in antiviral testing.)

A further series concerns Coxsackievirus B3. Put plainly: Antiviral activity against Coxsackievirus B3 infected in human HeLa-RW cells assessed as protection against virus-induced cytopathic effect after 3 to 4 days by crystal violet staining-based spectrophotometric method. It counts as functional, cell-based. Particulars: Enterovirus B. In outline:
(§1)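 HeLa-RW cells grown in DMEM with penicillin, streptomycin, glutamine and 10% FBS. They were infected at a low MOI pre-set to give full CPE in 3-4 days. Compound in DMSO was added as serial 2-fold dilutions (7 points), each in triplicate. When control CPE was maximal, cells were fixed with 4% formaldehyde, stained with 0.25% crystal violet and read at OD590. EC50 came from a four-parameter or sigmoidal fit.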

The subject of another series is Poliovirus 1. Put plainly: Antiviral activity against Poliovirus 1 infected in human HeLa-RW cells assessed as protection against virus-induced cytopathic effect after 3 to 4 days by crystal violet staining-based spectrophotometric method. It counts as functional, cell-based. The conditions noted are these: Enterovirus C. In outline:
as §1

The next series concerns Poliovirus 3. Put plainly: Antiviral activity against Poliovirus 3 infected in human HeLa-RW cells assessed as protection against virus-induced cytopathic effect after 3 to 4 days by crystal violet staining-based spectrophotometric method. It is filed as functional, cell-based. Particulars: Enterovirus C. In outline:
as §1

The subject of another series is LLC-MK2. Put plainly: Cytotoxicity against monkey LLC-MK2 cells after 3 to 4 days by crystal violet staining-based spectrophotometric method. It counts as cell-based, Macaca mulatta. Particulars: rhesus monkey. In outline:
(§2)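 Uninfected cells (HeLa-RW or LLC-MK2, in DMEM with penicillin, streptomycin, glutamine and 10% FBS) were exposed to serial 2-fold compound dilutions for the same period as the CPE assay. They were then fixed with formaldehyde, stained with crystal violet and read by OD590 spectrophotometry to derive CC50. Values are means ± s.d. of 3 experiments, or the average of triplicates in one.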

The nature of series [1]: Cytotoxicity against human HeLa-RW cells after 3 to 4 days by crystal violet staining-based spectrophotometric method. It is filed as cell-based. Particulars: hela-rw. In outline: as §2
A short description of series [2]: Selectivity index, ratio of CC50 for monkey LLC-MK2 cells to EC50 for Enterovirus A71. It is filed as toxicity. Particulars: read-out: Ratio CC50/EC50. In outline:
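LLC-MK2 cells in DMEM with 10% FBS were used for both arms. For EC50, cells were infected with EV-A71 at a low MOI giving full CPE in 3–4 days and exposed to 2-fold compound dilutions, in triplicate. For CC50, uninfected cells got 2-fold dilutions for the same period. Both arms were formaldehyde-fixed, crystal violet-stained and read at OD590.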

The nature of series [3]: Selectivity index, ratio of CC50 for human HeLa-RW cells to EC50 for Coxsackievirus B3. Particulars: read-out: Ratio CC50/EC50. It counts as toxicity. In outline: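 HeLa-RW cells in DMEM with 10% FBS were used for both arms. For EC50, cells were infected with CVB3-H3 at a low MOI giving full CPE in 3–4 days and exposed to 2-fold compound dilutions, in triplicate, with a 7-point fit. For CC50, uninfected cells got 2-fold dilutions for the same period. Both arms were fixed, crystal violet-stained and read at OD590.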

Consider `CC(C)n1ncc2c(C(=O)Nc3cccc(S(=O)(=O)N(C)C)c3)cc(-c3cccs3)nc21`, for which the EC50 is 800 nM in the series with Enterovirus A71, 1000 nM in the series with Coxsackievirus B3, > 10 µM in the series on Poliovirus 1 and > 10 µM in the series with Poliovirus 3. Further, the CC50 in the series on LLC-MK2 is > 200 µM; in series [1], 12 µM. Further, the values for the selectivity ratio in series [2] and in series [3] were > 250 and 12, respectively.

As for `CC(C)n1ncc2c(C(=O)Nc3ccc(F)cc3)cc(C3CC3)nc21`, the EC50 in the series with Enterovirus A71 is 3200 nM; with Coxsackievirus B3 it was 3300 nM; with Poliovirus 1 it was > 25 µM; with Poliovirus 3 it was > 25 µM. In addition, the CC50 in the series on LLC-MK2 was found to be 12.5 µM; in series [1] it was 10 µM. For the same compound, the selectivity ratio in series [2] was 3.9; in series [3] it was 3.

For the compound `CC(C)n1ncc2c(C(=O)Nc3ccccc3F)cc(-c3cncs3)nc21`, the EC50 with Enterovirus A71 was 3700 nM; in the series with Coxsackievirus B3 it was 3300 nM; in the series on Poliovirus 1, > 25 µM; in the series with Poliovirus 3, > 25 µM. Besides, the CC50 with LLC-MK2 was 100 µM; in series [1], > 200 µM. Moreover, the selectivity ratio was 27 in series [2] and > 60.6 in series [3].

On to `CC(C)n1ncc2c(C(=O)Nc3ccccc3F)cc(-c3ccccc3)nc21`, for which the EC50 is 5700 nM in the series on Enterovirus A71, 4500 nM in the series on Coxsackievirus B3, > 25 µM in the series on Poliovirus 1 and > 25 µM with Poliovirus 3. In addition, the figures for the CC50 (with LLC-MK2; in series [1]) were > 200 µM and 37.5 µM, respectively. The selectivity ratio is > 35.1 in series [2] and 8.3 in series [3].

As to `CC(C)n1ncc2c(C(=O)Nc3ncccn3)cc(-c3cccs3)nc21`, the EC50 in the series on Enterovirus A71 is 500 nM; in the series on Coxsackievirus B3, 600 nM; in the series on Poliovirus 1, > 10 µM; in the series with Poliovirus 3 it was > 10 µM. Further, the CC50 in the series with LLC-MK2 was found to be 75 µM; in series [1] it was 37.5 µM. Further, the values for the selectivity ratio in series [2] and in series [3] were 150 and 62.5, respectively.

Turning to `CC(C)n1ncc2c(C(=O)N3CCc4cccnc43)cc(-c3cccs3)nc21`, the EC50 is 12500 nM in the series on Enterovirus A71, 9400 nM with Coxsackievirus B3, > 10 µM in the series with Poliovirus 1 and > 10 µM in the series on Poliovirus 3. For the same compound, the CC50 in the series on LLC-MK2 is 50 µM; in series [1], 37.5 µM. In addition, the selectivity ratio in series [2] and in series [3] was 4 each time.

For `CC(C)n1ncc2c(C(=O)Nc3ccncn3)cc(-c3ccsc3)nc21`, the EC50 with Enterovirus A71 was 800 nM; in the series on Coxsackievirus B3 it was 1200 nM; in the series with Poliovirus 1 it was > 10 µM; in the series with Poliovirus 3, > 10 µM. Moreover, the CC50 (with LLC-MK2; in series [1]) was > 200 µM each time. For the same compound, the selectivity ratio in series [2] is > 250; in series [3] it was > 167.

Take `CC(C)n1ncc2c(C(=O)Nc3ccc(F)c(S(N)(=O)=O)c3)cc(-c3cccs3)nc21`: the EC50 is 800 nM in the series with Enterovirus A71, 1100 nM in the series with Coxsackievirus B3, > 10 µM in the series with Poliovirus 1 and > 10 µM in the series on Poliovirus 3. Besides, the figures for the CC50 (in the series with LLC-MK2; in series [1]) were 50 µM and > 200 µM, respectively. Also, the selectivity ratio in series [2] was 62.5; in series [3] it was > 182.

On to `CC(C)n1ncc2c(C(=O)Nc3cccc(F)c3F)cc(-c3cccs3)nc21`, for which the EC50 was 3000 nM in the series with Enterovirus A71, 2700 nM in the series with Coxsackievirus B3, > 25 µM in the series on Poliovirus 1 and > 25 µM with Poliovirus 3. The CC50 is 75 µM in the series with LLC-MK2 and > 200 µM in series [1]. Further, the selectivity ratio was 25 in series [2] and > 74.1 in series [3].

In the case of `CC(C)n1ncc2c(C(=O)Nc3ccncn3)cc(-c3cccs3)nc21`, the EC50 is 500 nM in the series on Enterovirus A71, 600 nM in the series with Coxsackievirus B3, > 10 µM with Poliovirus 1 and > 10 µM in the series on Poliovirus 3. In addition, the CC50 with LLC-MK2 amounted to 50 µM; in series [1], 20 µM. The selectivity ratio amounted to 100 in series [2] and 33.3 in series [3].

For `CC(C)n1ncc2c(C(=O)Nc3ncccn3)cc(-c3ccsc3)nc21`, the EC50 is 1200 nM in the series on Enterovirus A71, 1200 nM with Coxsackievirus B3, > 10 µM in the series with Poliovirus 1 and > 10 µM in the series with Poliovirus 3. The CC50 came out at 50 µM in the series with LLC-MK2 and 40 µM in series [1]. The selectivity ratio in series [2] was 41.7; in series [3], 33.3.

On to `CC(C)n1ccc2c(C(=O)Nc3cccnc3)cc(-c3cccs3)nc21`, for which the EC50 was 800 nM in the series on Enterovirus A71, 1300 nM in the series on Coxsackievirus B3, > 10 µM in the series with Poliovirus 1 and > 10 µM with Poliovirus 3. The results for the CC50 (with LLC-MK2; in series [1]) were 25 µM and 18 µM, respectively. Moreover, the values for the selectivity ratio in series [2] and in series [3] were 31.3 and 13.8, respectively.

Turning to `CC(C)n1ncc2c(C(=O)Nc3ccc(F)cc3)cc(-c3ccco3)nc21`, the half-maximal effective concentration (EC50) in the series on Enterovirus A71 was 2600 nM; in the series on Coxsackievirus B3, 2400 nM; with Poliovirus 1, > 25 µM; in the series with Poliovirus 3, > 25 µM. In addition, the 50% cytotoxic concentration (CC50) (with LLC-MK2; in series [1]) was > 200 µM each time. The values for the selectivity ratio in series [2] and in series [3] were > 76.9 and > 83, respectively.

Regarding `CC(C)n1ncc2c(C(=O)Nc3ccccc3S(N)(=O)=O)cc(-c3cccs3)nc21`, the EC50 with Enterovirus A71 is 2500 nM; in the series with Coxsackievirus B3, 2600 nM; in the series with Poliovirus 1, > 25 µM; in the series on Poliovirus 3, > 25 µM. In addition, the CC50 in the series with LLC-MK2 is 25 µM; in series [1], 10 µM. Moreover, the selectivity ratio in series [2] stood at 10; in series [3], 3.8.

For the compound `CC(C)n1ncc2c(C(=O)Nc3ccc(S(C)(=O)=O)cc3)cc(-c3cccs3)nc21`, the half-maximal effective concentration (EC50) in the series on Enterovirus A71 was 500 nM; in the series on Coxsackievirus B3 it was 1000 nM; with Poliovirus 1 it was > 10 µM; in the series on Poliovirus 3, > 10 µM. Besides, the CC50 amounted to 50 µM with LLC-MK2 and 200 µM in series [1]. Also, the selectivity ratio in series [2] was 100; in series [3], 200.

With `CC(C)n1ncc2c(C(=O)Nc3c(F)cccc3F)cc(-c3cccs3)nc21`, the EC50 in the series with Enterovirus A71 is 3400 nM; with Coxsackievirus B3, 3200 nM; with Poliovirus 1, > 25 µM; with Poliovirus 3 it was > 25 µM. Besides, the CC50 (in the series on LLC-MK2; in series [1]) was > 200 µM throughout. Further, the selectivity ratio in series [2] was > 58.8; in series [3], > 62.5.

Consider `CC(C)n1ncc2c(C(=O)Nc3ccccn3)cc(-c3ccsc3)nc21`, for which the EC50 in the series with Enterovirus A71 was 800 nM; in the series on Coxsackievirus B3 it was 1200 nM; with Poliovirus 1 it was > 10 µM; in the series on Poliovirus 3, > 10 µM. Besides, the values for the CC50 (in the series on LLC-MK2; in series [1]) were 25 µM and 18 µM, respectively. Moreover, the selectivity ratio in series [2] was determined as 31.3; in series [3] it was 15.

On to `CNS(=O)(=O)c1cccc(NC(=O)c2cc(-c3cccs3)nc3c2cnn3C(C)C)c1`, for which the EC50 in the series on Enterovirus A71 is 700 nM; with Coxsackievirus B3, 500 nM; in the series on Poliovirus 1 it was > 10 µM; in the series on Poliovirus 3 it was > 10 µM. In addition, the CC50 in the series with LLC-MK2 is 25 µM; in series [1], 12 µM. Also, the selectivity ratio was 35.7 in series [2] and 24 in series [3].

Turning to `CC(C)n1ncc2c(C(=O)Nc3ccccn3)cc(-c3ccccc3)nc21`, the EC50 in the series with Enterovirus A71 was 700 nM; with Coxsackievirus B3 it was 1600 nM; with Poliovirus 1 it was > 25 µM; in the series with Poliovirus 3, > 25 µM. In addition, the CC50 in the series on LLC-MK2 turned out to be 12.5 µM; in series [1], 18.8 µM. Also, the selectivity ratio turned out to be 17.9 in series [2] and 11.8 in series [3].
